We go through eleven molecules from ChEMBL document CHEMBL4627348, “Synthesis of (1,3,4-thiadiazol-2-yl)-acrylamide derivatives as potential antitumor agents against acute leukemia cells” (Bioorg Med Chem Lett, 2020).

Data set [1] relates to HL-60. In words: Antiproliferative activity against human HL60 cells assessed as growth inhibition after 48 hrs by CCK-8 assay. The class given is functional, cell-based. As to conditions: HL-60, 48 h. (Formazan colour is commonly taken as a measure of viable cells.)
Data set [2] in a line: Cytotoxicity against HEK293T cells assessed as growth inhibition at 20 uM after 48 hrs by CCK8 assay relative to control. The class given is cell-based, HEK-293T. Particulars: human, HEK293T cells; read-out: GI. In a few lines: (§1)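 Single-dose screen at 20 μM in RS4;11 (human ALL), HL-60 (human promyelocytic leukemia) and HEK293T (normal-cell model). Cells exposed 48 h, viability read by CCK-8, growth inhibition ratio expressed relative to control.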

The next data set concerns HEK-293T. Put plainly: Cytotoxicity against human HEK293T cells assessed as growth inhibition after 48 hrs by CCK8 assay. The class given is cell-based.
The subject of data set [3] is HL-60. Put plainly: Antiproliferative activity against human HL60 cells assessed as growth inhibition at 20 uM after 48 hrs by CCK-8 assay relative to control. In kind it is functional. Particulars: HL-60, 48 h, read-out: GI. In a few lines:
as §1

Data set [4] has as its system RS4-11. Put plainly: Antiproliferative activity against human RS4:11 cells assessed as growth inhibition after 48 hrs by CCK-8 assay. The class given is functional, cell-based. As to conditions: RS4-11, 48 h.
Data set [5] deals with RS4-11. In words: Antiproliferative activity against human RS4:11 cells assessed as growth inhibition at 20 uM after 48 hrs by CCK-8 assay relative to control. The class given is functional. Particulars: RS4-11, 48 h, read-out: GI. In a few lines:
as §1

In the case of `COc1ccc(S(=O)(=O)Oc2ccccc2/C=C(\C#N)C(=O)Nc2nnc(Cc3cccc4ccccc34)s2)cc1`, the IC50 in the data set on HL-60 [1] is 4.7 µM; in the data set with HEK-293T, above 50 µM; in the data set on RS4-11 [4], 1.36 µM. Moreover, the inhibition at 48 h, 20 µM in data set [2] came to 29%. Also, the figures for the inhibition of growth at 20 µM in the data set on HL-60 [3] and with RS4-11 [5] were 98% and 78%, respectively.

Consider `N#C/C(=C\c1ccccc1OS(=O)(=O)c1ccc(C(F)(F)F)cc1)C(=O)Nc1nnc(-c2cccs2)s1`, for which the values for the IC50 in the data set with HL-60 [1], with HEK-293T and in the data set on RS4-11 [4] were 17.5 µM, 12.3 µM and 10.5 µM, respectively. Also, in data set [2], the inhibition at 48 h, 20 µM is 57%. The inhibition of growth at 20 µM turned out to be 55% in the data set with HL-60 [3] and 58% with RS4-11 [5].

As to `COc1ccc(Cc2nnc(NC(=O)/C(C#N)=C/c3ccccc3OS(=O)(=O)c3ccc([N+](=O)[O-])cc3)s2)cc1`, the IC50 with HL-60 [1] is 10.9 µM; in the data set on HEK-293T it was above 50 µM; with RS4-11 [4], 3.67 µM. The inhibition at 48 h, 20 µM in data set [2] amounted to 17%. Also, the inhibition of growth at 20 µM was 51% with HL-60 [3] and 70% in the data set with RS4-11 [5].

Consider `Cc1ccc(S(=O)(=O)Oc2cccc(/C=C(\C#N)C(=O)Nc3nnc(-c4cccs4)s3)c2)cc1`, for which the results for the IC50 with HL-60 [1], in the data set with HEK-293T and in the data set with RS4-11 [4] were 8.75 µM, above 20 µM and above 20 µM, respectively. Moreover, in data set [2], the inhibition at 48 h, 20 µM was determined as 43%. The inhibition of growth at 20 µM in the data set on HL-60 [3] is 62%; in the data set on RS4-11 [5], 25%.

Take `CC(=O)Nc1ccc(S(=O)(=O)Oc2cccc(/C=C(\C#N)C(=O)Nc3nnc(-c4cccs4)s3)c2)cc1`: the IC50 is 7.94 µM in the data set on HL-60 [1], above 20 µM in the data set on HEK-293T and above 20 µM in the data set on RS4-11 [4]. Also, in data set [2], the inhibition at 48 h, 20 µM was 20%. The inhibition of growth at 20 µM in the data set with HL-60 [3] was 71%; with RS4-11 [5], 33%.

As to `COc1ccc(S(=O)(=O)Oc2ccccc2/C=C(\C#N)C(=O)Nc2nnc(-c3cccs3)s2)cc1`, the half-maximal inhibitory concentration (IC50) in the data set on HL-60 [1] is 5.23 µM; with HEK-293T it was above 20 µM; in the data set with RS4-11 [4], 4.75 µM. The inhibition at 48 h, 20 µM in data set [2] amounted to 40%. The inhibition of growth at 20 µM came out at 67% in the data set on HL-60 [3] and 76% in the data set with RS4-11 [5].

With `COc1ccc(S(=O)(=O)Nc2cccc(/C=C(\C#N)C(=O)Nc3nnc(-c4cccs4)s3)c2)cc1`, the IC50 was 8.37 µM in the data set on HL-60 [1], above 20 µM in the data set with HEK-293T and above 20 µM with RS4-11 [4]. Moreover, in data set [2], the inhibition at 48 h, 20 µM was 21%. The inhibition of growth at 20 µM with HL-60 [3] was 77%; in the data set with RS4-11 [5], 40%.

In the case of `N#C/C(=C\c1ccccc1OS(=O)(=O)c1ccc(OC(F)(F)F)cc1)C(=O)Nc1nnc(-c2cc3ccccc3[nH]2)s1`, the IC50 with HL-60 [1] is 11.1 µM; with HEK-293T, 14.4 µM; with RS4-11 [4] it was above 20 µM. Further, the inhibition at 48 h, 20 µM in data set [2] was 53%. Also, the results for the inhibition of growth at 20 µM in the data set with HL-60 [3] and with RS4-11 [5] were 59% and 26%, respectively.

As to `Cc1ccc(S(=O)(=O)Oc2cccc(/C=C(\C#N)C(=O)Nc3nnc(C)s3)c2)cc1`, the IC50 with HL-60 [1] is 5.78 µM; in the data set on HEK-293T it was above 50 µM; in the data set with RS4-11 [4] it was above 20 µM. In addition, the inhibition at 48 h, 20 µM in data set [2] turned out to be 27%. For the same molecule, the inhibition of growth at 20 µM in the data set with HL-60 [3] was determined as 71%; in the data set with RS4-11 [5], 28%.

In the case of `Cc1ccc(S(=O)(=O)Oc2ccccc2/C=C(\C#N)C(=O)Nc2nnc(C)s2)cc1`, the IC50 was 11.5 µM in the data set on HL-60 [1], above 20 µM in the data set on HEK-293T and above 20 µM in the data set with RS4-11 [4]. In addition, the inhibition at 48 h, 20 µM in data set [2] turned out to be 35%. The inhibition of growth at 20 µM in the data set on HL-60 [3] was 78%; in the data set with RS4-11 [5] it was 33%.

On to `COc1ccc(S(=O)(=O)Oc2ccccc2/C=C(\C#N)C(=O)Nc2nnc(Cc3ccccc3)s2)cc1`, for which the IC50 in the data set with HL-60 [1] is 3.17 µM; in the data set with HEK-293T, above 50 µM; in the data set with RS4-11 [4], 1.06 µM. Further, in data set [2], the inhibition at 48 h, 20 µM is 23%. Moreover, the values for the inhibition of growth at 20 µM in the data set with HL-60 [3] and in the data set on RS4-11 [5] were 100% and 78%, respectively.

As usually defined, the IC50 is the concentration that gives 50% inhibition.
